# Paper PMC2818544 (Bioorganic & medicinal chemistry, 2009)
# What was measured:
# RmlC and RmlD [1] = target: RmlC and RmlD (Mycobacterium tuberculosis, UniProt P9WH09); type: biochemical; conditions: read-out: Km of NADPH; cofactor; TDP-KDX at 200 μM
# RmlC [2] = target: T1, RmlC (Mycobacterium tuberculosis, UniProt P9WH11); assay: 96-well RmlC/RmlD coupled assay, NADPH absorbance at 340 nm; type: biochemical
# RmlC [3] = target: T1, RmlC; assay: Time dependence of the onset of inhibition; type: biochemical; conditions: pre-incubation 0, 1, 2 or 3 hr
# Procedure, shortened: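 Test compound came from a 16-point 2-fold serial dilution (2.5 mM top stock) and was diluted in water. It was pre-incubated 0–3 hr with 2x RmlC, RmlD and NADPH in 83.5 mM MOPS. TDP-KDX was then added and NADPH fluorescence followed over 90 min. IC50 came from a 4-parameter logistic fit of percent activity.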
# RmlC [4] = target: T1, RmlC; assay: Reversibility of inhibition; type: biochemical; conditions: 10 times IC50 pre-incubated 0 or 0.5 hr with 100x RmlC, diluted 100-fold
# Procedure, shortened: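 Test compound incubated 0 or 0.5 hr at 25°C with concentrated RmlC in buffer, then diluted 100-fold. RmlD, TDP-KDX and NADPH were added, and activity was followed as the decrease in NADPH fluorescence (340/460 nm) over 200 min. Controls had no compound, or compound added only after dilution.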
# RmlC [5] = target: T1, RmlC; assay: Mode of inhibition: TDP-KDX Km; type: biochemical
# RmlC and RmlD [6] = type: biochemical, Mycobacterium tuberculosis; conditions: read-out: IC50 of the known inhibitor TDP
# [7] = Cytotoxicity, CellTiter-Glo luminescence; type: cell-based; conditions: human, human aortic endothelial (HAE) cells
# T1 sequence (P9WH11 whole entry, looked up): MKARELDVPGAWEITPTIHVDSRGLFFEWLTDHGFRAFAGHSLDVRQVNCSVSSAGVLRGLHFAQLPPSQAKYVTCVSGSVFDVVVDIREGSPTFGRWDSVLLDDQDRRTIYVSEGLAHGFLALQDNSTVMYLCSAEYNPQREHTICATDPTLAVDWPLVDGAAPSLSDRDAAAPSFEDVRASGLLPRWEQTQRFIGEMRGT
# Sequence of RmlC and RmlD (Mycobacterium tuberculosis, UniProt P9WH09) (P9WH09 whole entry): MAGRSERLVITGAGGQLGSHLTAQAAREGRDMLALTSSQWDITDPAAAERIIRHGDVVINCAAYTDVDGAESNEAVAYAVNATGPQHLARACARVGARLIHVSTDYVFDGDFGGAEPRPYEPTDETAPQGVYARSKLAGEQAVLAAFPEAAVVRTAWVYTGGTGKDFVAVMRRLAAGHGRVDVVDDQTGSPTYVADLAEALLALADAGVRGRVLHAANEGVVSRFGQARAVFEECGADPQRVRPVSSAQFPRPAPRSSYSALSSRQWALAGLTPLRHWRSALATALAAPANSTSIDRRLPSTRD
structure (smiles),measurement,setting,value
NC(=O)C1=CN([C@@H]2O[C@H](COP(=O)(O)OP(=O)(O)OC[C@H]3O[C@@H](n4cnc5c(N)ncnc54)[C@H](OP(=O)(O)O)[C@@H]3O)[C@@H](O)[C@H]2O)C=CC1 [NADPH],Km,RmlC and RmlD [1],12 µM
C=CCn1c2ccccc2c2nnc(SCn3c(=O)[nH]c4ccccc43)nc21 [SID 7972845],fold increase of IC50 relative to 77074,RmlC [2],86 fold
"CCn1c2ccccc2c2nnc(SCCCn3c(=O)[nH]c4ccccc43)nc21 [SID 7975595, 1-(3-(5-ethyl-5H-[1,2,4]triazino[5,6-b]indol-3-ylthio)propyl)-1H-benzo[d]imidazol-2(3H)-one]",change of IC50 with pre-incubation time (onset of inhibition),RmlC [3],No such decrease in IC50 was observed
same,reversibility of inhibition,RmlC [4],fully reversible inhibitor
same,Ki,RmlC [5],0.1 µM
same,affinity of inhibitor relative to TDP-KDX (Km versus Ki),RmlC [5]; comparison of Km of TDP-KDX and Ki of inhibitor,approximately 2000 fold
same,mode of inhibition,RmlC [5]; versus substrate TDP-KDX,classical competitive inhibitor
"Cc1cn([C@H]2C[C@H](O)[C@@H](COP(=O)(O)OP(=O)(O)O)O2)c(=O)[nH]c1=O [TDP, reference compound]",IC50,RmlC and RmlD [6],340 µM
O=c1[nH]c2ccccc2n1CCCSc1nnc2c3ccccc3n(Cc3ccccc3)c2n1 [compound 77070],fold increase of IC50 relative to SID 7975595 (R1 ethyl),RmlC [2],approximately 15 fold
CCCn1c2ccccc2c2nnc(SCCCn3c(=O)[nH]c4ccccc43)nc21 [compound 77071],fold increase of IC50 relative to 77074,RmlC [2],10 fold
COc1cccc2c1C(=O)c1c(O)c3c(c(O)c1C2=O)C[C@@](O)(C(=O)CO)C[C@@H]3O[C@H]1C[C@H](N)[C@H](O)[C@H](C)O1 [doxorubicin],IC50 at 24 h,[7],~10 µM
